For assay [1], the target named is T1, Signal transducer and activator of transcription 5B (Homo sapiens, UniProt P51692).
T1 sequence (P51692 whole entry): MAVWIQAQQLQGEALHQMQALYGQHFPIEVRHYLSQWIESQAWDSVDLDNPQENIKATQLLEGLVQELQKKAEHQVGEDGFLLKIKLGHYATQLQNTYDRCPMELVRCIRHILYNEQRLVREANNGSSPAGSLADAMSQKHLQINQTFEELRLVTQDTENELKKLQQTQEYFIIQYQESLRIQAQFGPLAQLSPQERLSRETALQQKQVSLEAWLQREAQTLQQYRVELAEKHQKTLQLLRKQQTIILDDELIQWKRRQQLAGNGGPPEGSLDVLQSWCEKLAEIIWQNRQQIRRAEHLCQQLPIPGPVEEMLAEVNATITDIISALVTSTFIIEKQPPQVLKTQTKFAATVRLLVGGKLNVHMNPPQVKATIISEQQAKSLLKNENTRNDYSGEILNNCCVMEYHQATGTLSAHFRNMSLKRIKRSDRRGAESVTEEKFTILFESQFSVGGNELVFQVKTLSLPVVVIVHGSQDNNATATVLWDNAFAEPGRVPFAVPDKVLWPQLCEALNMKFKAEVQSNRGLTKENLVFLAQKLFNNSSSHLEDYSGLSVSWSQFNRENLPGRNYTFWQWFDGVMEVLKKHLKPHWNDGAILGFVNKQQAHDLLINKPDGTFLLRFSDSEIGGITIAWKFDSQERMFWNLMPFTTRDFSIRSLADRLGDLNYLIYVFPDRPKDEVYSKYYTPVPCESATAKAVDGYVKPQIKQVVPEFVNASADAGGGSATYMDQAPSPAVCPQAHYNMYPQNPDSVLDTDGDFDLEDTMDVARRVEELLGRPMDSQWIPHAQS
Put plainly: Displacement of 5-carboxyfluorescein-labeled GpYLVLDKW from the STAT5b-SH2 domain after 15 mins by fluorescent polarization assay. In a few lines:
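Competitive FP binding assay in 50 mM NaCl, 10 mM Hepes pH 7.5, 1 mM EDTA, 2 mM DTT with 5% DMSO final. Protein final concentrations were STAT1 120 nM, STAT3 150 nM and STAT5 105 nM. Inhibitor was tested at 200 to 0.2 μM final against 10 nM fluorescent probe, incubated 15 min. Polarization vs concentration was fitted to a standard dose-response curve.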

Assay [2] deals with T2, Signal transducer and activator of transcription 5A (Homo sapiens) (UniProt P42229).
T2 sequence (whole entry): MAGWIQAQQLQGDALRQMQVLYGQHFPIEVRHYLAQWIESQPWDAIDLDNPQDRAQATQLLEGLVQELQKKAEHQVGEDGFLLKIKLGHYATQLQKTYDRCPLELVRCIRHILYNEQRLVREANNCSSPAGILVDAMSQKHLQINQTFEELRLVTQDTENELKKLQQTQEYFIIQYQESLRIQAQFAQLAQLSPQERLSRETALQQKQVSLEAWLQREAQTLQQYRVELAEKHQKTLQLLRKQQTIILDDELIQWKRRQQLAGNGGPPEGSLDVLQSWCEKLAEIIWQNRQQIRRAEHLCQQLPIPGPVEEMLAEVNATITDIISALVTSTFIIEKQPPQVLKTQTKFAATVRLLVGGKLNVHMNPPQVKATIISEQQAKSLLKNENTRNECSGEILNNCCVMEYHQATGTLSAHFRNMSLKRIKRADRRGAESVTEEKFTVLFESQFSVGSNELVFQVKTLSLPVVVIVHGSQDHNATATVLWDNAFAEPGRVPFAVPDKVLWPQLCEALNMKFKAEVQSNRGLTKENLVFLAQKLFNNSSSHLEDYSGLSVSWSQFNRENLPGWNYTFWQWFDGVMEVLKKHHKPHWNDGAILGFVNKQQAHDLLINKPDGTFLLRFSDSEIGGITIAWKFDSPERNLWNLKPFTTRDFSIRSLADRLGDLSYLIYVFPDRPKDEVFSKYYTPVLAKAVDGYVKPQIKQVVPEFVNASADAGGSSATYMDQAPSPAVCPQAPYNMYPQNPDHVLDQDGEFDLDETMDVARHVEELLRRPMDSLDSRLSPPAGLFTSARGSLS
Put plainly: Inhibition of STAT5-mediated cyclin D2 expression in human K562 cells at 40 uM after 6 hrs by RT-PCR analysis. In kind it is cell-based. Put shortly:
(§1)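 K562 cells were treated at 40 μM for 6 h. Transcript levels of the STAT5 target genes were measured by RT-PCR.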

Assay [3] has as its target T2, Signal transducer and activator of transcription 5A (Homo sapiens). Put plainly: Inhibition of STAT5-mediated cyclin D1 expression in human K562 cells at 40 uM after 6 hrs by RT-PCR analysis. In kind it is cell-based. In a few lines: as §1
Assay [4] can be described thus: Disruption of preformed STAT5 homodimer in NIH3T3 cells co-expressing human EGFR nuclear extracts by electrophoretic mobility shift assay. Type of assay: cell-based. A general note: A gel shift assay detects complexes by their altered migration in electrophoresis.
A further assay concerns K562. The assay is described as follows: Induction of apoptosis in human K562 cells assessed as pre-necrotic cells at 40 uM after 24 hrs using annexin-V FITC/PI double staining by flow cytometry (reference value: 0.36%). Type of assay: functional. Background: A flow cytometer gives signals particle by particle.
Assay [5] concerns the target Bcr/Abl fusion protein (Homo sapiens) (UniProt P00519+P11274). The assay is described as follows: Inhibition of BCR-ABL-mediated STAT3 phosphorylation in human K562 cells at 40 uM after 6 hrs by phospho-flow cytometry. In kind it is cell-based. In a few lines:
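K562 cells were treated at 40 μM for 6 h, or left untreated, then fixed. Cells were stained with unlabeled rabbit monoclonal antibodies to pSTAT3, pSTAT5 or pAKT1, detected with Cy5-anti-rabbit IgG, and read by flow cytometry.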

Assay [6] has as its target T3, Signal transducer and activator of transcription 1-alpha/beta (Homo sapiens, UniProt P42224).
T3 sequence (P42224 whole entry): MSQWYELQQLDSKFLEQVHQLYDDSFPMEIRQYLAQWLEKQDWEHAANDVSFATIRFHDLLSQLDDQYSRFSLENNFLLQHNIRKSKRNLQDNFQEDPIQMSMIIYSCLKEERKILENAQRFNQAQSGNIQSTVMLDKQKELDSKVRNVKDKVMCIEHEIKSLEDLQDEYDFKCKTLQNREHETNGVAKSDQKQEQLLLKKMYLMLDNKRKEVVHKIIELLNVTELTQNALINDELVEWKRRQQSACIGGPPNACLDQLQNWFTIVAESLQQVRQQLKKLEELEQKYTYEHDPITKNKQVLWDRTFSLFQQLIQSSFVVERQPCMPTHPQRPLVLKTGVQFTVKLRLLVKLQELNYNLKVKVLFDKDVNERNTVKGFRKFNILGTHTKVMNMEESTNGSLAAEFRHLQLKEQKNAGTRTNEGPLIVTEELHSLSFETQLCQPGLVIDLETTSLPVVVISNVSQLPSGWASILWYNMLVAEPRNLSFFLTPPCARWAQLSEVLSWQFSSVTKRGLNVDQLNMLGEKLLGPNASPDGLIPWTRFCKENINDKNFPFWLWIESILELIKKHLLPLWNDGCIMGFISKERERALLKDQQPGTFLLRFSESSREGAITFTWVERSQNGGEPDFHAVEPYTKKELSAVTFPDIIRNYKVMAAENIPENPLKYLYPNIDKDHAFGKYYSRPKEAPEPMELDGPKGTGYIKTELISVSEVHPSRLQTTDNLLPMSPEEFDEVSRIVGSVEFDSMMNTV
Put plainly: Displacement of fluorescent probe from the STAT1 after 15 mins by fluorescent polarization assay.

Activity calls are given as the source filed them. The calls are words filed in the database; no cut-off is given here.

Bcr/Abl fusion protein (Homo sapiens), sequence (P00519 whole entry, looked up, the tested form may be a part): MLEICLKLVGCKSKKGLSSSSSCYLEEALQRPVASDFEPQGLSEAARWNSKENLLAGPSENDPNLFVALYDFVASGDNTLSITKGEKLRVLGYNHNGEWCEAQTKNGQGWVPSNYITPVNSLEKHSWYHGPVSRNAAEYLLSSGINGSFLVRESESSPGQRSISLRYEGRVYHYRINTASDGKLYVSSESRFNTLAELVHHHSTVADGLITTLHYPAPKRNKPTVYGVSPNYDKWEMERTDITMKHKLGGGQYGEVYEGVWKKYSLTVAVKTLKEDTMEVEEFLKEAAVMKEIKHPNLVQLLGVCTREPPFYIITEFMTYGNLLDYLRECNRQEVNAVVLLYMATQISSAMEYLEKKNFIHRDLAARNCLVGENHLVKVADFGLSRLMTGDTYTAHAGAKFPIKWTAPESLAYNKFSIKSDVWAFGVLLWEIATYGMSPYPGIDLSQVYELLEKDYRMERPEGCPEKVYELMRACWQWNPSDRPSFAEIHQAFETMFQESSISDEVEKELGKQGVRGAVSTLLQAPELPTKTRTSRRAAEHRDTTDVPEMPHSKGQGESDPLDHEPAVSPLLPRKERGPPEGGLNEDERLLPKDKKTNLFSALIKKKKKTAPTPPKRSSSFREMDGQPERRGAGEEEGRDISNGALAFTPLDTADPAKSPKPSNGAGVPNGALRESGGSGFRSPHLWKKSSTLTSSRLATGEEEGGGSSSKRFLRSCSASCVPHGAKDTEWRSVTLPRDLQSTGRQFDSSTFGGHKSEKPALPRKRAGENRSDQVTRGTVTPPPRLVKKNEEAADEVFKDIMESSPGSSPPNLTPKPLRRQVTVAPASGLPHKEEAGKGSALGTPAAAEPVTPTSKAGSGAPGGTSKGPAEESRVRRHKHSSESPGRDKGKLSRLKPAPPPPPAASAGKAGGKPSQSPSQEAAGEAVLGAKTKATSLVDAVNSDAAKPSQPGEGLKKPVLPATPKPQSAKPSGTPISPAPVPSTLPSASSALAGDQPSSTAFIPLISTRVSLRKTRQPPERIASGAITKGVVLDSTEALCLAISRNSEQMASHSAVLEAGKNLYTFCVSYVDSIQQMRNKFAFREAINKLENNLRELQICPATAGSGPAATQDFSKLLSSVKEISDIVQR
Bcr/Abl fusion protein (Homo sapiens), sequence (P11274 whole entry, looked up, the tested form may be a part): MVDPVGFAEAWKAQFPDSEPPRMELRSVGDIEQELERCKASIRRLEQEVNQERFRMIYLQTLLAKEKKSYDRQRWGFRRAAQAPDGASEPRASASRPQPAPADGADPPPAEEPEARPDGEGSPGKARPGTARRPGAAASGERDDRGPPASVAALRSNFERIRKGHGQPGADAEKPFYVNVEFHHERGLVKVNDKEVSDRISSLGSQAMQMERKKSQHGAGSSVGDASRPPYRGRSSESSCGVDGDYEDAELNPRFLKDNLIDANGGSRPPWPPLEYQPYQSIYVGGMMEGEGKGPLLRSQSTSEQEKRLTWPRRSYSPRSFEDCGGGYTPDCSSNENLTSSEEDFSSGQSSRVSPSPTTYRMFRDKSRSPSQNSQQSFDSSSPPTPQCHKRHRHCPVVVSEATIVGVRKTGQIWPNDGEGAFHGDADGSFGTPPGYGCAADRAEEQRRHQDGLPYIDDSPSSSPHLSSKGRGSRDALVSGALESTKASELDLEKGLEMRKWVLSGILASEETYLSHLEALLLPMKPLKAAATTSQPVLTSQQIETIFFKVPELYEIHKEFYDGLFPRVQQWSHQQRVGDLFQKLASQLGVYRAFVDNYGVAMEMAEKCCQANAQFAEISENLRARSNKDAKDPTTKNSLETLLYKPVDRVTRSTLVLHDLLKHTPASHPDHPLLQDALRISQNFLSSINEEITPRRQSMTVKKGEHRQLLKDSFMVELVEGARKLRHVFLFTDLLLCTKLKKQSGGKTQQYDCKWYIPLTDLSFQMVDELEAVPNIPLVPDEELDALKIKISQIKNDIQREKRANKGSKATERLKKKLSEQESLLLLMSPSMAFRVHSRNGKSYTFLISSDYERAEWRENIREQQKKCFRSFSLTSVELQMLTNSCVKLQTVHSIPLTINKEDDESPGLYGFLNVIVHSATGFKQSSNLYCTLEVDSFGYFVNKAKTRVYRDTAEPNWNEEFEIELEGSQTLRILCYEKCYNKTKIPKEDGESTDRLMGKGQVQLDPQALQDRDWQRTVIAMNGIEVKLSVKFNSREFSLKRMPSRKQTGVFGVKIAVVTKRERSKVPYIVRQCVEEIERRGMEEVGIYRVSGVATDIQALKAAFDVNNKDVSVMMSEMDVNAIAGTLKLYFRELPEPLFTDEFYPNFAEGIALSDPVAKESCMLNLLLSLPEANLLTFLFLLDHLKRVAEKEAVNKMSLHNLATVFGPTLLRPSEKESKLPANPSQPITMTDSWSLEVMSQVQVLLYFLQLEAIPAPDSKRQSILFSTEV

For orientation: Ki means the equilibrium dissociation constant of an inhibitor or competing ligand from its target. One may read the IC50 as the concentration needed to halve the response being measured. Regarding `Cc1cc(C)c(S(=O)(=O)N(C)CC(=O)N(Cc2ccc(C3CCCCC3)cc2)c2ccc(C(=O)O)c(O)c2)c(C)c1`, the values for the Ki in assay [1] and in assay [6] were 2.8 µM and 9.7 µM, respectively. Moreover, the inhibition result in assay [2] and in assay [3] was “Active” in each case. For the same compound, the 50% inhibitory concentration (IC50) in assay [4] turned out to be 100 µM. For the same compound, the Activity with K562 was determined as 0.41%. The inhibition entry in assay [5] was “inactive”.

Source of the values: ChEMBL document CHEMBL2021835 (J Med Chem, 2012).
